Consider 24 compounds from ChEMBL document CHEMBL3603811, “Design, chemical synthesis and biological evaluation of 3-spiromorpholinone/3-spirocarbamate androsterone derivatives as inhibitors of 17β-hydroxysteroid dehydrogenase type 3” (Bioorg Med Chem, 2015).

Assay [1] has as its target T1, 17-beta-hydroxysteroid dehydrogenase type 3 (Rattus norvegicus) (UniProt O54939).
T1 sequence (whole entry): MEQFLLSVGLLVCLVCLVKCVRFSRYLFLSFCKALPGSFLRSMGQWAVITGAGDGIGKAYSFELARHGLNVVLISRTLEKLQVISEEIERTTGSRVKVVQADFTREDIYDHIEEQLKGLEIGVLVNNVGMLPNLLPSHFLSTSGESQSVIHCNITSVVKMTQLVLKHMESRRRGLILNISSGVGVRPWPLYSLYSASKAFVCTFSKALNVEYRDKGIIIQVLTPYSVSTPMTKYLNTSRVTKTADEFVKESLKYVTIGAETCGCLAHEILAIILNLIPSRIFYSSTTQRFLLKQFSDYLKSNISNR
In words: Inhibition of 17beta-HSD3 in rat testes microsomes using [14C]-4-androstene-3,17-dione as substrate measured based on 4% of initial enzyme transformation at 1 uM after 2 hrs. To be noted: Testis. The procedure, abridged:
(§1)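 Rat testis microsomes: homogenate in phosphate/sucrose/EDTA buffer pH 7.5 with protease inhibitors, spun 12,500g, then pellet from 100,000g, at 4 °C. Reaction 2 h at 37 °C in 50 mM sodium phosphate pH 7.4, 20% glycerol, 1 mM EDTA, with NADPH and [14C]-Δ4-dione (50 nM). Inhibitor in DMSO. [14C]-T and substrate identified against reference steroids and quantified. Percent transformation and percent inhibition calculated.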

The test system of assay [2] is LAPC4. Nature of the assay: Androgenic activity in human LAPC4 cells expressing androgen receptor assessed as induction of cell proliferation at 0.1 uM after 3 days by MTS assay relative to control. Format: functional. In short, it runs like this: (§2)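 LAPC-4 (AR+) cells in RPMI-1640 with 5% dextran-coated charcoal-treated FBS to remove hormones. Triplicate cultures of 10,000 cells preincubated 24 h at 37 °C, 5% CO2. Compounds from 10^-2 M DMSO stock, diluted in medium, added for 3 days (final DMSO 0.05%; vehicle controls). Growth read by MTS. Androgenicity = % proliferation minus basal set at 100%.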
On the technique in general: Tetrazolium assays rely on reduction of a dye to a coloured formazan, in cell work by metabolically active cells.

Assay [3] concerns LAPC4. Nature of the assay: Androgenic activity in human LAPC4 cells expressing androgen receptor assessed as induction of cell proliferation at 1 uM after 3 days by MTS assay relative to control. It counts as functional. The procedure, abridged:
as §2

Assay [4] concerns the target T1, 17-beta-hydroxysteroid dehydrogenase type 3 (Rattus norvegicus). Nature of the assay: Inhibition of 17beta-HSD3 in rat testes microsomes using [14C]-4-androstene-3,17-dione as substrate measured based on 4% of initial enzyme transformation at 10 uM after 2 hrs. To be noted: Testis. The procedure, abridged:
as §1

For assay [5] the target is unchanged. Nature of the assay: Inhibition of 17beta-HSD3 in rat testes microsomes using [14C]-4-androstene-3,17-dione as substrate measured based on 18% of initial enzyme transformation at 0.1 uM after 2 hrs. To be noted: Testis. In short, it runs like this:
as §1

Assay [6] shares this target. Nature of the assay: Inhibition of 17beta-HSD3 in rat testes microsomes using [14C]-4-androstene-3,17-dione as substrate measured based on 18% of initial enzyme transformation at 0.01 uM after 2 hrs. To be noted: Testis. The procedure, abridged:
as §1

Assay [7] has the same target. Nature of the assay: Inhibition of 17beta-HSD3 in rat testes microsomes using [14C]-4-androstene-3,17-dione as substrate measured based on 18% of initial enzyme transformation at 1 uM after 2 hrs. To be noted: Testis. In short, it runs like this: as §1

A word on the inhibition: it is how much of the control response was suppressed. Lower therefore signals little suppression. For `C[C@]12CC[C@]3(CN[C@@H](Cc4ccccc4)C(=O)O3)C[C@@H]1CC[C@@H]1[C@@H]2CC[C@]2(C)C(=O)CC[C@@H]12`, the figures for the inhibition in assay [1] and in assay [4] were 75% and 88.2%, respectively. Moreover, the Activity in the assay with LAPC4 [2] is recorded as 3.9%; in the assay on LAPC4 [3], 36.5%.

`C[C@]12CC[C@]3(CNCC(=O)O3)C[C@@H]1CC[C@@H]1[C@@H]2CC[C@]2(C)C(=O)CC[C@@H]12`: the values for the inhibition in assay [1], in assay [5] and in assay [4] were 44.7%, 0% and 82%, respectively. Also, the values for the Activity in the assay with LAPC4 [2] and in the assay with LAPC4 [3] were 9.7% and 32%, respectively.

Consider `C[C@]12CC[C@@]3(C[C@@H]1CC[C@@H]1[C@@H]2CC[C@]2(C)C(=O)CC[C@@H]12)CN(Cc1ccccc1)[C@@H](Cc1ccccc1)C(=O)O3`, for which the inhibition was found to be 81% in assay [1] and 83.6% in assay [4]. In addition, the Activity in the assay with LAPC4 [2] is recorded as 6.1%; in the assay on LAPC4 [3], 53.7%.

Take `CC(C)C[C@H]1NC[C@]2(CC[C@@]3(C)[C@@H](CC[C@@H]4[C@@H]3CC[C@]3(C)C(=O)CC[C@@H]43)C2)OC1=O`: the inhibition worked out at 50.2% in assay [1], 17.9% in assay [5] and 77.7% in assay [4]. The results for the Activity in the assay with LAPC4 [2] and with LAPC4 [3] were 7.9% and 23.6%, respectively.

With `C[C@]12CC[C@@]3(C[C@@H]1CC[C@@H]1[C@@H]2CC[C@]2(C)C(=O)CC[C@@H]12)CN(Cc1ccc(-c2cccc(C(F)(F)F)c2)cc1)CC(=O)O3`, the inhibition in assay [5] is 84.8%; in assay [6], 26.1%; in assay [7], 84.9%. Moreover, the Activity in the assay on LAPC4 [2] turned out to be 13.5%; with LAPC4 [3], 14.3%.

For `C[C@]12CC[C@@]3(C[C@@H]1CC[C@@H]1[C@@H]2CC[C@]2(C)C(=O)CC[C@@H]12)CN(Cc1cc(C(F)(F)F)cc(C(F)(F)F)c1)CC(=O)O3`, the inhibition in assay [5] worked out at 61.6%; in assay [6], 15.1%; in assay [7], 94.4%. For the same compound, the Activity with LAPC4 [2] came to 12%; with LAPC4 [3] it was 5.9%.

On to `C[C@]12CC[C@]3(CN[C@H](Cc4ccccc4)C(=O)O3)C[C@@H]1CC[C@@H]1[C@@H]2CC[C@]2(C)C(=O)CC[C@@H]12`, for which the figures for the Activity in the assay on LAPC4 [2] and in the assay with LAPC4 [3] were 0% and 15.3%, respectively. In assay [4], this compound yielded an inhibition of 70.6%.

For the compound `C[C@]12CC[C@@]3(C[C@@H]1CC[C@@H]1[C@@H]2CC[C@]2(C)C(=O)CC[C@@H]12)CN(Cc1cccc(C(F)(F)F)c1)CC(=O)O3`, the inhibition is 54.1% in assay [5], 17.7% in assay [6] and 94.2% in assay [7]. Also, the values for the Activity in the assay with LAPC4 [2] and with LAPC4 [3] were 0% and 27%, respectively.

Regarding `C[C@]12CC[C@@]3(C[C@@H]1CC[C@@H]1[C@@H]2CC[C@]2(C)C(=O)CC[C@@H]12)CN(Cc1cccc2ccccc12)CC(=O)O3`, the inhibition amounted to 79.1% in assay [5], 12.8% in assay [6] and 94.5% in assay [7]. Also, the Activity in the assay with LAPC4 [2] amounted to 3.8%; in the assay on LAPC4 [3], 9.3%.

With `COC(=O)[C@H](Cc1ccccc1)N1C[C@]2(CC[C@@]3(C)[C@@H](CC[C@@H]4[C@@H]3CC[C@]3(C)C(=O)CC[C@@H]43)C2)OC1=O`, the inhibition was 72.1% in assay [1], 48.3% in assay [5] and 87.7% in assay [4]. For the same compound, the Activity with LAPC4 [2] and in the assay with LAPC4 [3] was 0% each time.

On to `C[C@]12CC[C@@]3(C[C@@H]1CC[C@@H]1[C@@H]2CC[C@]2(C)C(=O)CC[C@@H]12)CN(Cc1ccc2ccccc2c1)CC(=O)O3`, for which the inhibition in assay [5] came to 88.3%; in assay [6], 0%; in assay [7], 93.2%. Besides, the Activity with LAPC4 [2] was 22.3%; with LAPC4 [3] it was 16.5%.

With `C[C@]12CC[C@@]3(C[C@@H]1CC[C@@H]1[C@@H]2CC[C@]2(C)C(=O)CC[C@@H]12)CN(Cc1cn(Cc2ccccc2)nn1)CC(=O)O3`, the inhibition was 42.2% in assay [5], 5.1% in assay [6] and 85.3% in assay [7]. Also, the figures for the Activity in the assay with LAPC4 [2] and in the assay with LAPC4 [3] were 10% and 17.7%, respectively.

The compound `C[C@]12CC[C@@]3(C[C@@H]1CC[C@@H]1[C@@H]2CC[C@]2(C)C(=O)CC[C@@H]12)CN(Cc1ccccc1)[C@H](Cc1ccccc1)C(=O)O3` registered an inhibition in assay [1] of 61.7%. Further, the figures for the Activity with LAPC4 [2] and with LAPC4 [3] were 9.9% and 50.1%, respectively.

On to `COC(=O)[C@@H](Cc1ccccc1)N1C[C@]2(CC[C@@]3(C)[C@@H](CC[C@@H]4[C@@H]3CC[C@]3(C)C(=O)CC[C@@H]43)C2)OC1=O`, for which the inhibition in assay [1] worked out at 74.3%; in assay [5], 56.1%; in assay [4], 80.8%. Also, the Activity is recorded as 0% with LAPC4 [2] and 29.2% in the assay on LAPC4 [3].

Take `C#CCN1CC(=O)O[C@@]2(CC[C@@]3(C)[C@@H](CC[C@@H]4[C@@H]3CC[C@]3(C)C(=O)CC[C@@H]43)C2)C1`: the inhibition in assay [5] came to 34.1%; in assay [6], 0.1%; in assay [7], 80.7%. Further, the Activity stood at 20.1% in the assay with LAPC4 [2] and 25.5% in the assay with LAPC4 [3].

As for `C[C@]12CCC(=O)C[C@@H]1CC[C@@H]1[C@@H]2CC[C@]2(C)[C@@H](O)CC[C@@H]12` [STANOLONE], the results for the Activity in the assay on LAPC4 [2] and in the assay with LAPC4 [3] were 28.8% and 51.5%, respectively.

`C#CCN1CC2(CCCCC2)OC(=O)[C@@H]1Cc1ccccc1`: the inhibition in assay [5], in assay [6] and in assay [7] was 0% each time. Further, the values for the Activity with LAPC4 [2] and in the assay on LAPC4 [3] were 11.1% and 0%, respectively.

Turning to `C=CCN1CC(=O)O[C@@]2(CC[C@@]3(C)[C@@H](CC[C@@H]4[C@@H]3CC[C@]3(C)C(=O)CC[C@@H]43)C2)C1`, the figures for the inhibition in assay [5], in assay [6] and in assay [7] were 48.6%, 8.4% and 89%, respectively. Further, the Activity in the assay on LAPC4 [2] is 31%; in the assay with LAPC4 [3] it was 11.3%.

Take `C[C@]12CC[C@@]3(C[C@@H]1CC[C@@H]1[C@@H]2CC[C@]2(C)C(=O)CC[C@@H]12)CN(Cc1ccc(I)cc1)CC(=O)O3`: the inhibition in assay [5] was 79%; in assay [6], 12.2%; in assay [7], 95.3%. For the same compound, the Activity with LAPC4 [2] is on record as 0.9%; in the assay on LAPC4 [3] it was 15.9%.

In the case of `CC(C)C[C@@H]1C(=O)O[C@@]2(CC[C@@]3(C)[C@@H](CC[C@@H]4[C@@H]3CC[C@]3(C)C(=O)CC[C@@H]43)C2)CN1Cc1ccccc1`, the inhibition in assay [1] turned out to be 56.5%; in assay [5], 45.9%; in assay [4], 82.3%. Further, the Activity in the assay with LAPC4 [2] is reported as 6.2%; in the assay with LAPC4 [3], 47.7%.

`C[C@]12CC[C@@]3(C[C@@H]1CC[C@@H]1[C@@H]2CC[C@]2(C)C(=O)CC[C@@H]12)CN(Cc1ccccc1C(F)(F)F)CC(=O)O3`: the inhibition in assay [5] stood at 77.9%; in assay [6], 24.4%; in assay [7] it was 83%. Moreover, the Activity with LAPC4 [2] is given as 0.5%; in the assay with LAPC4 [3] it was 36.9%.

Turning to `COC(=O)CN1C[C@]2(CC[C@@]3(C)[C@@H](CC[C@@H]4[C@@H]3CC[C@]3(C)C(=O)CC[C@@H]43)C2)OC1=O`, the inhibition in assay [1] stood at 54.6%; in assay [5], 9%; in assay [4] it was 80.8%. The Activity in the assay with LAPC4 [2] worked out at 11%; in the assay on LAPC4 [3], 33.8%.

Regarding `C[C@]12CC[C@@]3(C[C@@H]1CC[C@@H]1[C@@H]2CC[C@]2(C)C(=O)CC[C@@H]12)CN(Cc1ccc(C(F)(F)F)cc1C(F)(F)F)CC(=O)O3`, the results for the inhibition in assay [5], in assay [6] and in assay [7] were 64.1%, 18.3% and 89.6%, respectively. The figures for the Activity in the assay with LAPC4 [2] and with LAPC4 [3] were 0% and 27%, respectively.

Consider `O=C1OC2(CCCCC2)CN(Cc2cn(Cc3ccccc3)nn2)[C@H]1Cc1ccccc1`, for which the results for the inhibition in assay [5], in assay [6] and in assay [7] were 9.4%, 0% and 13.3%, respectively. The values for the Activity in the assay on LAPC4 [2] and with LAPC4 [3] were 2.5% and 12.4%, respectively.
